Measurements published in PubChem BioAssay AID602394 (Broad Institute, 2012).
Several values for one entry are separate records, joined by “and”; a condition that tells them apart may be missing. Equal values may be shown once. Activity calls are given as the source filed them.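 Rule for the calls: active = falling signal, meaning toxicity, with AC50 at or below twice the top valid dose for that sample; inconclusive = flat curve showing 30 to 70% toxicity, or poor fit; inactive = the rest.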

Legend:
[1] = cytotoxicity in NIH 3T3 fibroblasts, dose response, cytotoxicity control for antifungal single agent project, cell-based, dry powder, set 2, plate reader (AID 602394); details: NIH 3T3 fibroblast viability, Alamar Blue fluorescence, 48 h
Method in brief: (§1)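 Test system: NIH 3T3 fibroblasts. Amount: 1,000 cells per well, plated overnight before dosing. Timing: 48 h compound exposure at 37 °C, then 2–3 h dye incubation. Benchmarks: geldanamycin at 10 µM as inhibition control. Medium: Optimem supplemented with 2.5% fetal bovine serum. Detection: Alamar Blue fluorescence, Ex 544/Em 590 nm.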

[2] = test system: NIH 3T3 fibroblast viability, Alamar Blue fluorescence, 48 h; assay: as above
Method in brief: as §1

| SMILES | activity change, negative = toxicity ([1]; at 26 µM (top of the series)) | further results |
| --- | --- | --- |
| CCOC(=O)N1C(=O)C(C)(C)N(c2ccc(C)cc2)C1=S | 14.6% (inactive) |  |
| CCOC(=O)N1C(=O)C2(CCCCC2)N(Cc2ccccc2)C1=S | -2.91% (inactive) |  |
| Cc1ccc(N2CC(=O)NC2=S)cc1 |  | AC50 [2]: 20.7 µM |
| Cc1ccc(N2C(=S)N(C(=O)OCc3ccccc3)C(=O)C23CCCCC3)cc1 |  | AC50 [2]: 6.98 µM |
| CCOC(=O)N1C(=O)C2(CCCCC2)N(c2cccc(C)c2)C1=S |  | AC50 [2]: 24.2 µM |
| Cc1ccc(N2C(=S)NC(=O)C2(C)C)cc1 | -5% (inactive) |  |
| CCOC(=O)N1C(=O)C2(CCCCC2)N(c2ccc(-c3ccccc3)cc2)C1=S |  | AC50 [2]: 9.81 µM |
| CCCC(=O)N1C(=O)C2(CCCCC2)N(c2ccc(C)cc2)C1=S |  | AC50 [2]: 18.8 µM |
| CC(C)N1C(=S)NC(=O)C12CCCCC2 | 47.5% (inactive) |  |
| CCOC(=O)N1C(=O)C2(CCCCC2)N(c2ccc(CC)cc2)C1=S |  | AC50 [2]: 19.5 µM |
| Cc1ccc(N2C(=S)NC(=O)C23CCCCC3)cc1 | 12.5% (inactive) |  |
| Cc1ccc(N2C(=S)NC(=O)C23CCC3)cc1 | 25% (inactive) |  |
| Cc1ccc(N2C(=S)N(C(=O)OC(C)C)C(=O)C23CCCCC3)cc1 |  | AC50 [2]: > 52 µM (inactive) |
| CCOC(=O)N1C(=S)NC(=O)C12CCCCC2 | 2.71% (inactive) |  |
| CCOC(=O)N1C(=O)C2(CCCC2)N(c2ccc(C)cc2)C1=S | 8.13% (inactive) |  |
| CCOC(=O)N1C(=O)C2(CCCCC2)N(c2ccc(C(C)C)cc2)C1=S |  | AC50 [2]: 13.8 µM |
| CCOC(=O)N1C(=O)C2(CCCCC2)N(c2ccc(C#N)cc2)C1=S | 10.9% (inactive) |  |
| CCOC(=O)N1C(=O)C2(CCCCC2)N(c2ccc(C(F)(F)F)cc2)C1=S |  | AC50 [2]: 12.5 µM |
| O=C1NC(=S)N(c2ccc(F)cc2)C12CCCCC2 | 10.6% (inactive) |  |
| O=C1NC(=S)N(c2ccccc2)C12CCCCC2 | 52.9% (inactive) |  |
| O=C1NC(=S)NC12CCCCC2 | 3.57% (inactive) |  |
| CCOC(=O)N1C(=O)C2(CCC2)N(c2ccc(C)cc2)C1=S | -6.41% (inactive) |  |
| Cc1ccc(N2CC(=O)NC2=O)cc1 | 22.5% (inactive) |  |
| CCOC(=O)N1C(=O)C2(CCCCC2)N(c2ccc(C(C)(C)C)cc2)C1=S |  | AC50 [2]: 16.5 µM |

| SMILES | activity change, negative = toxicity ([1]; at 26 µM (top of the series)) | further results |
| --- | --- | --- |
| Cc1ccc(N2C(=O)C3(CCCCC3)NC2=S)cc1 | -13% (inactive) |  |
| CCOC(=O)N1C(=O)C2(CCCCC2)N(c2ccccc2)C1=S | 17.3% (inactive) |  |
| Cc1ccc(N2C(=O)NC(=O)C23CCCCC3)cc1 | -10.2% (inactive) |  |
| CCOC(=O)N1C(=O)C2(CCOCC2)N(c2ccc(C)cc2)C1=S | 8.99% (inactive) |  |
| Cc1ccc(N2C(=S)N(S(C)(=O)=O)C(=O)C23CCCCC3)cc1 | -8.26% (inactive) |  |
| CCOC(=O)N1C(=O)C2(CCCCC2)N(c2ccccc2C)C1=S | -14% (inactive) |  |
| O=C1NC(=S)N(Cc2ccccc2)C12CCCCC2 | 5.77% (inactive) |  |
| CCOC(=O)N1C(=S)N(c2ccc(C)cc2)C2(CCCCC2)C1=NCc1ccccc1 |  | AC50 [2]: > 52 µM (inactive) |
| CCOC(=O)N1C(=O)C2(CCCCC2)N(c2ccc(F)cc2)C1=S | -18.1% (inactive) |  |
| Cc1ccc(N2C(=S)N(C)C(=O)C23CCCCC3)cc1 | -4.95% (inactive) and -14.4% (inactive) |  |
| CCCCN1C(=O)C2(CCCCC2)N(c2ccc(C)cc2)C1=S |  | AC50 [2]: 24.2 µM |
| CCOC(=O)N1C(=O)C2(CCCCC2)NC1=S | 4.41% (inactive) |  |
| Cc1ccc(N2C(=O)N(C)C(=O)C23CCCCC3)cc1 | -27.1% (inactive) |  |
| CCOC(=O)N1C(=O)C2(CCCCC2)N(C(C)C)C1=S | -8.87% (inactive) |  |
| CCOC(=O)N1C(=O)C2(CCCCC2)N(c2ccc(Cl)cc2)C1=S |  | AC50 [2]: 22.3 µM |
| Cc1ccc(N2C(=S)NC(=O)C23CCOCC3)cc1 | 29.4% (inactive) |  |
| CCCc1ccc(N2C(=S)N(C(=O)OCC)C(=O)C23CCCCC3)cc1 | -15.8% (inactive) |  |
| CCOC(=O)N1C(=O)C2(CCCCC2)N(c2ccc(OC)cc2)C1=S | 21.1% (inactive) |  |
| CCCCN1C(=O)N(c2ccc(C)cc2)C2(CCCCC2)C1=S |  | AC50 [2]: 20.9 µM |
| CC1/C=C/C=C\C=C\C=C\C=C\C=C\C=C\C(O[C@H]2OC(C)C(O)C(N)C2O)CC2OC(O)(CC(O)CC(O)C(O)CCC(O)CC(O)CC(=O)OC(C)C(C)C1O)CC(O)C2C(=O)O (stereo partly drawn) |  | activity change, negative = toxicity ([1]; at 2.6 µM (top of the series)): -14.9% (inactive) |
| Cc1ccc(N2C(=O)C(=O)NC2=S)cc1 | 3.56% (inactive) |  |
| CCOC(=O)N1C(=O)N(c2ccc(C)cc2)C2(CCCCC2)C1=O | 7.79% (inactive) |  |
| Cc1ccc(N2C(=S)N(C(=O)Oc3ccccc3)C(=O)C23CCCCC3)cc1 | 0.942% (inactive) |  |
| CCCCN1C(=O)N(c2ccc(C)cc2)C2(CCCCC2)C1=O | -35.3% (inactive) |  |
